Results taken from PMC6125788 (Molecular pharmaceutics, 2018).

Tests used:
[1] = tested on: A375 cells; assay: Cellular uptake by flow cytometry in A375 cells; assay type: cell-based, human; details: free cRGDfK 10 μM
Summary of the method: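 A375 cells grown in DMEM with 10% FBS and 1% penicillin/streptomycin at 37 °C, 5% CO2. Cells were exposed to untargeted or RGD-targeted PEG-IR700 conjugate for 4 h, with or without free cRGDfK (10 μM). They were then trypsinized to single cells, and cell-associated fluorescence was read by flow cytometry.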

[2] = tested on: A375 cells; assay: Phototoxicity and dark toxicity, Alamar Blue assay; assay type: cell-based, human; details: no irradiation, up to 1000 nM of IR700 equiv.
Summary of the method: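 A375 cells were incubated overnight at 37 °C with free IR700 or PEG-IR700 conjugates at increasing concentrations (IR700 equiv.). Cells were then washed with fresh medium and kept unirradiated, as dark controls for the 660 nm photo-irradiation arm. Viability was measured 24 h later by Alamar Blue (4 h, fluorescence Ex 540/Em 590 nm); N = 4.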

SMILES | effect of free peptide on uptake of RGD-8PEG-IR700 [1] | cytotoxicity in dark [2]
N=C(N)NCCC[C@@H]1NC(=O)[C@H](CCCCN)NC(=O)[C@@H](Cc2ccccc2)NC(=O)[C@H](CC(=O)O)NC(=O)CNC1=O [cRGDfK] | dramatically reduce the uptake | 
C[Si](C)(CCC[N+](CCCS(=O)(=O)[O-])(CCCS(=O)(=O)[O-])CCCS(=O)(=O)[O-])O[Si]1(O[Si](C)(C)CCC[N+](CCCS(=O)(=O)[O-])(CCCS(=O)(=O)[O-])CCCS(=O)(=O)[O-])n2c3c4ccccc4c2N=C2N=C(N=c4c5ccccc5c(n41)=NC1=NC(=N3)c3ccccc31)c1cccc(OCCCOC(=O)NCCCCCC(=O)ON3C(=O)CCC3=O)c12.[Na+].[Na+].[Na+].[Na+] (centres unmarked) [IR700, IRDye 700DX] |  | no dark toxicity
